From ChEMBL document CHEMBL5724801, “EUbOPEN Chemogenomics Library - Multiplex” (2024)
Where “and” joins values, the source holds several entries; their conditions need not be identical. Equal values may be shown once. Non-standard residues stand in square brackets, D forms with d. Residues, ends and D or L forms follow the SMILES beside them.

Each compound was assayed on U2OS (assay: Multiplex assay against U2OS). Details: human, 12 h, 1 µM, compound concentration 1 uM.
Assay type: toxicity, cell-based
Summary of the method: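 Hoechst33342, BioTracker Green Microtubule Cytoskeleton Dye, MitoTracker Red and Annexin V Alexa Fluor 680 were added to live cells at seeding, and imaging on a CQ1 microscope at 37°C and 5% CO2 followed compound addition. Gating by CellPathfinder machine learning separated cells into Hoechst high-intensity objects or normal cells, then normal cells into healthy, pyknosed or fragmented nuclei, then pyknosed cells into mitotic or apoptotic. Per cents of healthy-nucleus cells are reported for the tubulin, mitochondrial-mass and membrane-permeability phenotypes.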

Structure (SMILES)	Population Apoptotic (%)	Population Fragmented Nuclei (%)	Population Healthy Nuclei (%)	Population Hoechst High Intensity Objects (%)	Population Membrane Permeable-Phenotype (%)	Population Mitochondria Different-Phenotype (%)	Population Mitotic Cells (%)	Population Normal (%)	Population Pyknosed Nuclei (%)	Population Tubulin-Different-Phenotype (%)
C[C@H]1[C@H]2CC[C@H]3[C@@H]4CC=C5C[C@@H](N(C)C)CC[C@]5(C)[C@H]4CC[C@]23CN1C [CONESSINE]	80% and 58%	23% and 16%	70% and 73%	2% and 1%	5%	1% and 2%	20% and 41%	97% and 98%	6% and 9%	2% and 3%
CCCC(CCC)C(=O)O [VALPROIC ACID]	72% and 66%	28% and 14%	63% and 77%	6% and 2%	9% and 8%	7% and 3%	27% and 33%	93% and 97%	8%	8% and 6%
CC(C)C[C@@H]1NC(=O)[C@@H](C(C)C)NC(=O)[C@@H]2CCCN2C(=O)[C@@H](CC(=O)O)NC(=O)[C@@H](Cc2c[nH]c3ccccc23)NC1=O [BQ-123] (cyclo(L[dW][dD]P[dV]))	77% and 83%	20% and 19%	69% and 75%	0% and 2%	1% and 2%	1% and 0%	22% and 16%	99% and 97%	9% and 5%	0% and 8%
CN(C)c1ccnc2sc3c(=O)n(N4CCCCCC4)cnc3c12	81% and 87%	19% and 16%	72% and 77%	1%	4% and 6%	2%	18% and 12%	98%	7% and 6%	2%

Same assay, conditions: human, 12 h, 1 µM, compound concentration 1 uM

Structure (SMILES)	Total Cell Count
C[C@H]1[C@H]2CC[C@H]3[C@@H]4CC=C5C[C@@H](N(C)C)CC[C@]5(C)[C@H]4CC[C@]23CN1C [CONESSINE]	248 and 124
CC(C)C[C@@H]1NC(=O)[C@@H](C(C)C)NC(=O)[C@@H]2CCCN2C(=O)[C@@H](CC(=O)O)NC(=O)[C@@H](Cc2c[nH]c3ccccc23)NC1=O [BQ-123] (cyclo(L[dW][dD]P[dV]))	228 and 118
CN(C)c1ccnc2sc3c(=O)n(N4CCCCCC4)cnc3c12	284 and 132

Same assay, conditions: human, 12 h, 10 µM, compound concentration 10 uM

Structure (SMILES)	Population Apoptotic (%)	Population Fragmented Nuclei (%)	Population Healthy Nuclei (%)	Population Hoechst High Intensity Objects (%)	Population Membrane Permeable-Phenotype (%)	Population Mitochondria Different-Phenotype (%)	Population Normal (%)	Population Pyknosed Nuclei (%)	Population Tubulin-Different-Phenotype (%)	Total Cell Count
C[C@H]1[C@H]2CC[C@H]3[C@@H]4CC=C5C[C@@H](N(C)C)CC[C@]5(C)[C@H]4CC[C@]23CN1C [CONESSINE]	55% and 100%	19% and 17%	71% and 68%	2% and 0%	5% and 8%	0% and 5%	97% and 99%	8% and 13%	1% and 6%	237 and 107
CCCC(CCC)C(=O)O [VALPROIC ACID]	77% and 85%	30% and 21%	66% and 70%	4% and 0%	6% and 4%	3% and 4%	95% and 100%	3% and 7%	4%	
CC(C)C[C@@H]1NC(=O)[C@@H](C(C)C)NC(=O)[C@@H]2CCCN2C(=O)[C@@H](CC(=O)O)NC(=O)[C@@H](Cc2c[nH]c3ccccc23)NC1=O [BQ-123] (cyclo(L[dW][dD]P[dV]))	78% and 75%	29% and 25%	65% and 70%	2%	8% and 7%	1% and 4%	97%	4%	3% and 2%	294 and 99
CN(C)c1ccnc2sc3c(=O)n(N4CCCCCC4)cnc3c12	41% and 88%	30% and 18%	56% and 71%	4% and 5%	30% and 23%	14% and 27%	95% and 94%	12% and 9%	20% and 22%	249 and 101

Same assay, conditions: human, 12 h, 10 µM, compound concentration 10 uM

Structure (SMILES)	Population Mitotic Cells (%)
CCCC(CCC)C(=O)O [VALPROIC ACID]	22% and 14%
CC(C)C[C@@H]1NC(=O)[C@@H](C(C)C)NC(=O)[C@@H]2CCCN2C(=O)[C@@H](CC(=O)O)NC(=O)[C@@H](Cc2c[nH]c3ccccc23)NC1=O [BQ-123] (cyclo(L[dW][dD]P[dV]))	21% and 25%

Same assay, conditions: human, 24 h, 1 µM, compound concentration 1 uM

Structure (SMILES)	Population Apoptotic (%)	Population Fragmented Nuclei (%)	Population Healthy Nuclei (%)	Population Hoechst High Intensity Objects (%)	Population Membrane Permeable-Phenotype (%)	Population Mitochondria Different-Phenotype (%)	Population Mitotic Cells (%)	Population Normal (%)	Population Pyknosed Nuclei (%)	Population Tubulin-Different-Phenotype (%)
C[C@H]1[C@H]2CC[C@H]3[C@@H]4CC=C5C[C@@H](N(C)C)CC[C@]5(C)[C@H]4CC[C@]23CN1C [CONESSINE]	90% and 100%	18% and 11%	74% and 81%	2% and 1%	6% and 8%	1% and 5%	9% and 0%	97% and 98%	7%	3% and 7%
CCCC(CCC)C(=O)O [VALPROIC ACID]	84% and 100%	24% and 17%	66% and 74%	6% and 3%	9%	6% and 2%	16% and 0%	93% and 96%	8%	9% and 7%
CC(C)C[C@@H]1NC(=O)[C@@H](C(C)C)NC(=O)[C@@H]2CCCN2C(=O)[C@@H](CC(=O)O)NC(=O)[C@@H](Cc2c[nH]c3ccccc23)NC1=O [BQ-123] (cyclo(L[dW][dD]P[dV]))	69% and 85%	16% and 11%	75% and 77%	0%	2% and 6%	1% and 0%	30% and 14%	99%	8% and 10%	1% and 3%
CN(C)c1ccnc2sc3c(=O)n(N4CCCCCC4)cnc3c12	87% and 72%	16% and 15%	72% and 76%	2%	3% and 6%	3%	12% and 27%	97%	10% and 7%	1% and 4%

Same assay, conditions: human, 24 h, 1 µM, compound concentration 1 uM

Structure (SMILES)	Total Cell Count
C[C@H]1[C@H]2CC[C@H]3[C@@H]4CC=C5C[C@@H](N(C)C)CC[C@]5(C)[C@H]4CC[C@]23CN1C [CONESSINE]	307 and 153
CC(C)C[C@@H]1NC(=O)[C@@H](C(C)C)NC(=O)[C@@H]2CCCN2C(=O)[C@@H](CC(=O)O)NC(=O)[C@@H](Cc2c[nH]c3ccccc23)NC1=O [BQ-123] (cyclo(L[dW][dD]P[dV]))	279 and 137
CN(C)c1ccnc2sc3c(=O)n(N4CCCCCC4)cnc3c12	326 and 150

Same assay, conditions: human, 24 h, 10 µM, compound concentration 10 uM

Structure (SMILES)	Population Apoptotic (%)	Population Fragmented Nuclei (%)	Population Healthy Nuclei (%)	Population Hoechst High Intensity Objects (%)	Population Membrane Permeable-Phenotype (%)	Population Mitochondria Different-Phenotype (%)	Population Normal (%)	Population Pyknosed Nuclei (%)	Population Tubulin-Different-Phenotype (%)	Total Cell Count
C[C@H]1[C@H]2CC[C@H]3[C@@H]4CC=C5C[C@@H](N(C)C)CC[C@]5(C)[C@H]4CC[C@]23CN1C [CONESSINE]	65% and 100%	20% and 19%	71%	2% and 4%	2% and 10%	0% and 4%	97% and 95%	7% and 8%	1% and 9%	265 and 134
CCCC(CCC)C(=O)O [VALPROIC ACID]	83% and 100%	25% and 17%	71% and 78%	2% and 0%	4% and 8%	3% and 4%	97% and 100%	3% and 4%	3% and 5%	
CC(C)C[C@@H]1NC(=O)[C@@H](C(C)C)NC(=O)[C@@H]2CCCN2C(=O)[C@@H](CC(=O)O)NC(=O)[C@@H](Cc2c[nH]c3ccccc23)NC1=O [BQ-123] (cyclo(L[dW][dD]P[dV]))	92% and 100%	24%	67% and 74%	2% and 0%	8% and 6%	2% and 8%	97% and 99%	7% and 1%	4%	338 and 113
CN(C)c1ccnc2sc3c(=O)n(N4CCCCCC4)cnc3c12	68% and 100%	28% and 11%	56% and 75%	4% and 3%	22% and 23%	15% and 25%	95% and 96%	15% and 13%	14% and 24%	260 and 108

Same assay, conditions: human, 24 h, 10 µM, compound concentration 10 uM

Structure (SMILES)	Population Mitotic Cells (%)
CCCC(CCC)C(=O)O [VALPROIC ACID]	16% and 0%
CC(C)C[C@@H]1NC(=O)[C@@H](C(C)C)NC(=O)[C@@H]2CCCN2C(=O)[C@@H](CC(=O)O)NC(=O)[C@@H](Cc2c[nH]c3ccccc23)NC1=O [BQ-123] (cyclo(L[dW][dD]P[dV]))	8% and 0%

Same assay, conditions: human, 48 h, 1 µM, compound concentration 1 uM

Structure (SMILES)	Population Apoptotic (%)	Population Fragmented Nuclei (%)	Population Healthy Nuclei (%)	Population Hoechst High Intensity Objects (%)	Population Membrane Permeable-Phenotype (%)	Population Mitochondria Different-Phenotype (%)	Population Mitotic Cells (%)	Population Normal (%)	Population Pyknosed Nuclei (%)	Population Tubulin-Different-Phenotype (%)
C[C@H]1[C@H]2CC[C@H]3[C@@H]4CC=C5C[C@@H](N(C)C)CC[C@]5(C)[C@H]4CC[C@]23CN1C [CONESSINE]	83% and 86%	16%	79% and 73%	2	4%	2% and 0%	16% and 13%	97	4% and 9%	1% and 2%
CCCC(CCC)C(=O)O [VALPROIC ACID]	76% and 91%	20% and 16%	69% and 72%	3	7% and 8%	5%	23% and 8%	96	9% and 11%	5% and 6%
CC(C)C[C@@H]1NC(=O)[C@@H](C(C)C)NC(=O)[C@@H]2CCCN2C(=O)[C@@H](CC(=O)O)NC(=O)[C@@H](Cc2c[nH]c3ccccc23)NC1=O [BQ-123] (cyclo(L[dW][dD]P[dV]))	77% and 100%	14% and 18%	79% and 70%	1	3%	1% and 3%	22% and 0%	98	5% and 10%	3% and 2%
CN(C)c1ccnc2sc3c(=O)n(N4CCCCCC4)cnc3c12	90% and 92%	17% and 15%	74% and 72%	2	4% and 5%	1% and 5%	9% and 7%	97	8% and 11%	2%

Same assay, conditions: human, 48 h, 1 µM, compound concentration 1 uM

Structure (SMILES)	Total Cell Count
C[C@H]1[C@H]2CC[C@H]3[C@@H]4CC=C5C[C@@H](N(C)C)CC[C@]5(C)[C@H]4CC[C@]23CN1C [CONESSINE]	430 and 227
CC(C)C[C@@H]1NC(=O)[C@@H](C(C)C)NC(=O)[C@@H]2CCCN2C(=O)[C@@H](CC(=O)O)NC(=O)[C@@H](Cc2c[nH]c3ccccc23)NC1=O [BQ-123] (cyclo(L[dW][dD]P[dV]))	407 and 226
CN(C)c1ccnc2sc3c(=O)n(N4CCCCCC4)cnc3c12	486 and 239

Same assay, conditions: human, 48 h, 10 µM, compound concentration 10 uM

Structure (SMILES)	Population Apoptotic (%)	Population Fragmented Nuclei (%)	Population Healthy Nuclei (%)	Population Hoechst High Intensity Objects (%)	Population Membrane Permeable-Phenotype (%)	Population Mitochondria Different-Phenotype (%)	Population Mitotic Cells (%)	Population Normal (%)	Population Pyknosed Nuclei (%)	Population Tubulin-Different-Phenotype (%)
C[C@H]1[C@H]2CC[C@H]3[C@@H]4CC=C5C[C@@H](N(C)C)CC[C@]5(C)[C@H]4CC[C@]23CN1C [CONESSINE]	89% and 85%	19% and 15%	73% and 72%	1% and 6%	4% and 9%	2% and 5%	10% and 15%	98% and 93%	7% and 12%	3% and 6%
CCCC(CCC)C(=O)O [VALPROIC ACID]	91% and 93%	20%	71%	2% and 1%	3% and 9%	2%	8% and 6%	97% and 98%	7%	1% and 4%
CC(C)C[C@@H]1NC(=O)[C@@H](C(C)C)NC(=O)[C@@H]2CCCN2C(=O)[C@@H](CC(=O)O)NC(=O)[C@@H](Cc2c[nH]c3ccccc23)NC1=O [BQ-123] (cyclo(L[dW][dD]P[dV]))	94% and 81%	19% and 20%	70% and 66%	1%	5%	2% and 6%		98%	9% and 12%	3% and 2%
CN(C)c1ccnc2sc3c(=O)n(N4CCCCCC4)cnc3c12	68% and 72%	28% and 15%	57% and 61%	4% and 9%	15% and 21%	11% and 19%	31% and 27%	95% and 90%	14% and 22%	

Same assay, conditions: human, 48 h, 10 µM, compound concentration 10 uM

Structure (SMILES)	Total Cell Count
C[C@H]1[C@H]2CC[C@H]3[C@@H]4CC=C5C[C@@H](N(C)C)CC[C@]5(C)[C@H]4CC[C@]23CN1C [CONESSINE]	370 and 175
CN(C)c1ccnc2sc3c(=O)n(N4CCCCCC4)cnc3c12	325 and 140
